Results on 2 compounds are retold here after ChEMBL document CHEMBL3272050, “Prostaglandin prodrugs. 5.1 Prostaglandin E2 ethylene ketal” (J Med Chem, 1977).

Each structure is given as a SMILES string. Active and inactive are the calls of the source. No cut-off for these calls is given here.

Data set [1] can be described thus: Chemical stability of the compound assessed as formation of prostaglandin A2 at 12.61 x 10^-4 M at pH 4.53 at 25 degC by HPLC analysis. It counts as physicochemical. The conditions noted are these: buffer, pH 4.53, 1261 µM. In short, it runs like this:
(§1)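 Ketal incubated at 25 ± 0.5 °C, pH 2.0–6.5, in 0.1 M buffers (HCl, chloroacetic, acetic, succinic, phosphoric) with ionic strength set to 0.10 M by KCl. Initial ketal was 0.25 mg/mL at pH 2.0–3.5 and 0.50 mg/mL at pH 4.5–6.5. Timed aliquots were EtOAc-extracted for HPLC at 263 nm, quantified by peak-area ratios against calibration mixtures, and first-order rate constants fitted.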

Data set [2] is described as follows: Chemical stability of the compound assessed as formation of prostaglandin A2 at pH 2.08. It counts as physicochemical. Particulars: buffer.
Data set [3] in a line: Chemical stability of the compound assessed as formation of prostaglandin A2 at pH 4.53. It counts as physicochemical. Particulars: buffer.
The nature of data set [4]: Chemical stability of the compound assessed as formation of prostaglandin A2 at pH 2.99. Type of data set: physicochemical. Particulars: buffer.
The nature of data set [5]: Chemical stability of the compound assessed as formation of prostaglandin A2 at pH 3.50. Type of data set: physicochemical. The conditions noted are these: buffer, pH 3.5.
Data set [6] is described as follows: Chemical stability of the compound assessed as formation of prostaglandin A2 at pH 5.50. It counts as physicochemical. The conditions noted are these: buffer, pH 5.5.
The nature of data set [7]: Chemical stability of the compound assessed as formation of prostaglandin A2 at pH 6.50. It counts as physicochemical. The conditions noted are these: buffer, pH 6.5.
The nature of data set [8]: Chemical stability of the compound assessed as formation of prostaglandin A2 at 6.31 x 10^-4 M at pH 3.50 at 25 degC by HPLC analysis. It counts as physicochemical. The conditions noted are these: buffer, pH 3.5, 631 µM. In short, it runs like this:
as §1

A short description of data set [9]: Chemical stability of the compound assessed as half life of formation of prostaglandin A2 at pH 2 at 25 degC by HPLC analysis. Type of data set: physicochemical. Particulars: buffer. In short, it runs like this: as §1
Data set [10] in a line: Chemical stability of the compound assessed as half life of formation of prostaglandin E2 at pH 2 at 25 degC by HPLC analysis. It counts as physicochemical. The conditions noted are these: buffer. In short, it runs like this: as §1
Data set [11] can be described thus: Chemical stability of the compound assessed as formation of prostaglandin E2 at 12.61 x 10^-4 M at pH 6.50 at 25 degC by HPLC analysis. Particulars: buffer, pH 6.5, 1261 µM. It counts as physicochemical. In short, it runs like this:
as §1

Data set [12] is described as follows: Chemical stability of the compound assessed as formation of prostaglandin E2 at 12.61 x 10^-4 M at pH 5.50 at 25 degC by HPLC analysis. Type of data set: physicochemical. Particulars: buffer, pH 5.5, 1261 µM. In short, it runs like this:
as §1

The subject of data set [13] is Rhesus monkey. Description: Increase of uterine contractions in rhesus monkey at 16.87 mg, po administered on 100th day of pregnancy. It counts as functional, organism-based. The conditions noted are these: Macaca mulatta. In short, it runs like this: (§2)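 Female rhesus monkeys on day 100 of pregnancy received an oral dose of 5.62 or 16.87 mg in 0.1 M THAM buffer, pH 8.5. Uterine contraction frequency and amplitude (mmHg) were recorded through an open-ended catheter in the amniotic cavity and compared with pretreatment activity.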

Data set [14] has as its system Rhesus monkey. Description: Increase of amplitude of uterine contractions in rhesus monkey at 16.87 mg, po administered on 100th day of pregnancy. Type of data set: functional, organism-based. Particulars: Macaca mulatta. In short, it runs like this:
as §2

The nature of data set [15]: Chemical stability of the compound assessed as formation of prostaglandin E2 at 6.31 x 10^-4 M at pH 2.08 at 25 degC by HPLC analysis. Type of data set: physicochemical. Particulars: buffer, pH 2.08, 631 µM. In short, it runs like this: as §1
Data set [16] is described as follows: Drug metabolism assessed as disappearance of compound at pH 3.5 at 25 degC by HPLC analysis. It counts as physicochemical. Particulars: read-out: Drug metabolism. In short, it runs like this:
as §1

Data set [17] has as its system Rhesus monkey. Description: Increase of amplitude of uterine contractions in rhesus monkey at 5.62 mg, po administered on 100th day of pregnancy. It counts as functional, Macaca mulatta. In short, it runs like this:
as §2

The nature of data set [18]: Chemical stability of the compound assessed as formation of prostaglandin E2 at 6.31 x 10^-4 M at pH 3.50 at 25 degC by HPLC analysis. Type of data set: physicochemical. Particulars: buffer, pH 3.5, 631 µM. In short, it runs like this: as §1
Data set [19] is described as follows: Chemical stability of the compound assessed as formation of prostaglandin E2 at 6.31 x 10^-4 M at pH 2.99 at 25 degC by HPLC analysis. It counts as physicochemical. The conditions noted are these: buffer, pH 2.99, 631 µM. In short, it runs like this:
as §1

The nature of data set [20]: Chemical stability of the compound assessed as formation of prostaglandin E2 at pH 2.08 to 6.50 at 25 degC by HPLC analysis. The conditions noted are these: buffer. Type of data set: physicochemical. In short, it runs like this: as §1
The nature of data set [21]: Chemical stability of the compound assessed as formation of prostaglandin E2 at 12.61 x 10^-4 M at pH 4.53 at 25 degC by HPLC analysis. Particulars: buffer, pH 4.53, 1261 µM. It counts as physicochemical. In short, it runs like this: as §1
For data set [22], the system named is Rhesus monkey. The experiment in a line: Increase of uterine motility in rhesus monkey at 5.62 mg, po administered on 100th day of pregnancy. It counts as functional, organism-based. Particulars: Macaca mulatta. In short, it runs like this: as §2
For data set [23], the system named is Rhesus monkey. Description: Increase of uterine contractions in rhesus monkey at 5.62 mg, po administered on 100th day of pregnancy. It counts as functional, organism-based. The conditions noted are these: Macaca mulatta. In short, it runs like this:
as §2

Consider `CCCCC[C@H](O)/C=C/[C@H]1[C@H](O)CC(=O)[C@@H]1C/C=C\CCCC(=O)O` [DINOPROSTONE], for which the K stood at 3.36 ×10⁻⁷ /s in data set [1]; 5.8 ×10⁻⁷ /s in data set [2]; 3.1 ×10⁻⁷ /s in data set [3]; 2.8 ×10⁻⁷ /s in [4]; 2.3 ×10⁻⁷ /s in data set [5]; 4 ×10⁻⁷ /s in data set [6]. Further, the figures for the K in data set [7] and in [8] were 5.3 ×10⁻⁷ /s and 5.8 ×10⁻⁷ /s, respectively. Besides, the t1/2 in [9] amounted to 14 days.
In the case of `CCCCC[C@H](O)/C=C/[C@H]1[C@H](O)CC2(OCCO2)[C@@H]1C/C=C\CCCC(=O)O`, the t1/2 in data set [10] came to 60 min. Further, the K in [11] is on record as 2.58 ×10⁻⁸ /s; in data set [12] it was 1.71 ×10⁻⁷ /s; in [15], 1.93 ×10⁻⁴ /s; in [18] it was 5.78 ×10⁻⁶ /s; in data set [19], 2.29 ×10⁻⁵ /s; in data set [20] it was 2.24 ×10⁻² /s/M. In [21], the K stood at 7.61 ×10⁻⁷ /s. Besides, the outcome with Rhesus monkey [13], with Rhesus monkey [14], in the data set on Rhesus monkey [22] and in the data set on Rhesus monkey [23] was Active. Also, in data set [16], the degraded worked out at 70%. Also, the Activity in the data set with Rhesus monkey [17] is given as 7 mmHg.
